Measured values as given in ChEMBL document CHEMBL4265871, “Novel alkylated azoles as potent antifungals” (Eur J Med Chem, 2017).
In brackets after ≈: the same amount, converted by molar mass. Activity calls are given as the source filed them. The rule behind the calls is not given here.

Experiments:
Pichia kudriavzevii = assay: Antifungal activity against Candida krusei ATCC 6258 incubated for 48 hrs by modified CLSI M27-A3 protocol based method; format: functional; settings: ATCC 6258, 48 h, read-out: MIC100
Summary of the method: (§1)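 For C. albicans ATCC 10231, C. krusei ATCC 6258 and C. parapsilosis ATCC 22019, MIC-0 was read, meaning complete growth inhibition. For azole controls, MIC-2 (50% growth inhibition) was reported instead. Caspofungin and voriconazole were tested here; other controls came from earlier work.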

[1] = Selectivity index, ratio of […] for toxicity in human BEAS2B cells to MIC50 for antifungal activity against Aspergillus flavus ATCC MYA-3631; format: cell-based; settings: BEAS-2B cells, read-out: Selectivity Index
BEAS-2B = assay: Toxicity in human BEAS2B cells assessed as cell viability at 15.6 ug/ml incubated for 24 hrs by resazurin dye based assay
[2] = Selectivity index, ratio of EC50 for toxicity in human BEAS2B cells to MIC50 for antifungal activity against ITC and FLC-resistant Candida albicans ATCC MYA-1003; format: cell-based; settings: BEAS-2B cells, read-out: Selectivity Index
Summary of the method: (§2)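 Selectivity index is the EC50 against the mammalian line (A549 or BEAS-2B) divided by the MIC against the given fungal strain.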

[3] = Selectivity index, ratio of EC50 for toxicity in human BEAS2B cells to MIC50 for antifungal activity against Candida glabrata ATCC 2001; format: cell-based; settings: BEAS-2B cells, read-out: Selectivity Index; summary of the method: as §2
[4] = Toxicity in human A549 cells assessed as reduction in cell viability incubated for 24 hrs by resazurin dye based assay
Summary of the method: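 Toxicity tested in the nucleated lines A549 and BEAS-2B to give EC50 values. Selectivity index is EC50 against the mammalian line divided by the MIC against a given fungal strain.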

[5] = Selectivity index, ratio of EC50 for toxicity in human BEAS2B cells to MIC50 for antifungal activity against ITC and FLC-susceptible Candida albicans ATCC MYA-2310; format: cell-based; settings: BEAS-2B cells, read-out: Selectivity Index
Summary of the method: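 Ratio of the compound's EC50 against BEAS-2B cells to its MIC against the named C. albicans strain. […] For C. albicans strains other than ATCC 10231, trailing growth meant MIC-2 was taken, meaning 50% growth inhibition.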

[6] = Selectivity index, ratio of EC50 for toxicity in human A549 cells to MIC50 for antifungal activity against ITC and FLC-susceptible Candida albicans ATCC MYA-2876; format: cell-based; settings: read-out: Selectivity Index; summary of the method: as §2
Candida albicans [7] = assay: Antifungal activity against Candida albicans ATCC 10231 incubated for 48 hrs by modified CLSI M27-A3 protocol based method; format: functional; settings: ATCC 10231, 48 h, read-out: MIC100; summary of the method: as §1
Candida albicans [8] = assay: Antifungal activity against ITC and FLC-resistant Candida albicans ATCC MYA-90819 incubated for 48 hrs by modified CLSI M27-A3 protocol based method; format: functional; settings: ATCC MYA-90819, 48 h
[9] = Hemolytic activity in mouse erythrocytes assessed as hemolysis level at 3.9 ug/ml incubated for 1 hr at 37 degC; format: ADME, cell-based, Erythrocyte; settings: read-out: Activity
Summary of the method: (§3)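 Mouse erythrocytes incubated 1 h at 37 °C with test agents over 1.95 to 125 µg/mL. Percent lysis is read for each concentration.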

[10] = Selectivity index, ratio of EC50 for toxicity in human BEAS2B cells to MIC50 for antifungal activity against Candida krusei ATCC 6258; settings: BEAS-2B cells
[11] = Selectivity index, ratio of EC50 for toxicity in human A549 cells to MIC100 for antifungal activity against Candida albicans ATCC 10231; format: cell-based; settings: read-out: Selectivity Index; summary of the method: as §2
Candida albicans [12] = assay: Antifungal activity against Candida albicans ATCC 64124 incubated for 48 hrs by modified CLSI M27-A3 protocol based method; format: functional; settings: ATCC 64124, 48 h
[13] = Selectivity index, ratio of […] for toxicity in human A549 cells to MIC50 for antifungal activity against Aspergillus terreus ATCC MYA-3633; format: cell-based; settings: read-out: Selectivity Index
Aspergillus terreus = assay: Antifungal activity against Aspergillus terreus ATCC MYA-3633 incubated for 48 hrs by CLSI M38-A2 protocol based method; format: functional; settings: ATCC MYA-3633, 48 h, read-out: MIC100
A549 = assay: Toxicity in human A549 cells assessed as cell viability at 15.6 ug/ml incubated for 24 hrs by resazurin dye based assay; settings: a549, 24 h
[14] = Hemolytic activity in mouse erythrocytes assessed as hemolysis level at 31.3 ug/ml incubated for 1 hr at 37 degC; format: ADME, cell-based, Erythrocyte; settings: read-out: Activity; summary of the method: as §3
Candida albicans [15] = assay: Induction of membrane permeabilization in Candida albicans ATCC 10231 at 1 to 4 times MIC incubated for 1 hr by propidium iodide staining based fluorescence microscopy; format: functional, organism-based
Summary of the method: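 C. albicans ATCC 10231 treated at 1× and 4× MIC and stained with propidium iodide, a membrane-impermeant dye, to detect membrane damage. Untreated cells, FLC (7.8 µg/mL) and KANB (C14) (7.8 µg/mL) serve as comparators.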

Row | SMILES | MIC (Pichia kudriavzevii) | selectivity ratio [1] | viability (BEAS-2B) | selectivity ratio [2] | selectivity ratio [3] | EC50 at 24 h [4] | selectivity ratio [5] | selectivity ratio [6] | MIC (Candida albicans [7]) | MIC50 (Candida albicans [8]) | hemolysis at 1 h, 3.9 ug/ml [9] | selectivity ratio [10] | selectivity ratio [11] | MIC50 (Candida albicans [12]) | selectivity ratio [13] | MIC (Aspergillus terreus) | viability (A549) | hemolysis at 1 h, 31.3 ug/ml [14] | Activity (Candida albicans [15])
1 | CCCCC(O)(Cn1cncn1)c1ccc(Cl)cc1Cl (stereo unspecified) [HEXACONAZOLE] | 0.19 µM (≈ 0.0597 µg/mL) | 8 | > 85% | 32 | 8 | > 31.3 µg/mL | 16 | 16 | 0.76 µM (≈ 0.239 µg/mL) | 6.2 µM (≈ 1.95 µg/mL) | 0% | 522 | 130 | 12.4 µM (≈ 3.9 µg/mL) | 32 | 3.1 µM (≈ 0.974 µg/mL) | > 85% | 0% | 
2 | CCCCCC(O)(Cn1cncn1)c1ccccc1F (stereo unspecified) | 0.22 µM (≈ 0.061 µg/mL) | 4 |  | 8 | 32 | 37 µg/mL (≈ 133 µM) | 32 | 38 | 14.1 µM (≈ 3.91 µg/mL) | 1.7 µM (≈ 0.471 µg/mL) | 0% | 522 | 9 | > 113 µM | 9 | 14.1 µM (≈ 3.91 µg/mL) |  | 0% | 
3 | CCCCCC(O)(Cn1cncn1)c1ccccc1Cl (stereo unspecified) | 3.3 µM (≈ 0.97 µg/mL) | 1 |  | 4 | 32 | > 31.3 µg/mL | 32 | 32 | 26.5 µM (≈ 7.79 µg/mL) | 1.6 µM (≈ 0.47 µg/mL) | 0% | 32 | 4 | > 106 µM | 2 | 53.1 µM (≈ 15.6 µg/mL) |  | 0% | 
4 | CCCCCCCCC(O)(Cn1cncn1)c1ccc(F)cc1F (stereo unspecified) | 0.71 µM (≈ 0.24 µg/mL) | 0.4 |  | 7 | 7 | 12 µg/mL (≈ 35.6 µM) | 7 | 6 | 5.8 µM (≈ 1.96 µg/mL) | 5.8 µM (≈ 1.96 µg/mL) | 0% | 54 | 6 | 11.6 µM (≈ 3.91 µg/mL) | 2 | 23.1 µM (≈ 7.79 µg/mL) |  | 68.4% | inactive
5 | CCCCCC(O)(Cn1cncn1)c1ccc(Cl)cc1 (stereo unspecified) | 0.41 µM (≈ 0.12 µg/mL) | 1 |  | 16 | 8 | > 31.3 µg/mL | 2 | 2 | 6.6 µM (≈ 1.94 µg/mL) | 6.6 µM (≈ 1.94 µg/mL) |  | 261 | 16 | 26.5 µM (≈ 7.79 µg/mL) | 1 | > 106 µM |  |  | 
6 | CCCCCC(O)(Cn1cncn1)c1ccc(Cl)cc1Cl (stereo unspecified) | 1.5 µM (≈ 0.492 µg/mL) | 8 | > 85% | 32 | 16 | 33 µg/mL (≈ 101 µM) | 16 | 34 | 0.73 µM (≈ 0.24 µg/mL) | 5.9 µM (≈ 1.94 µg/mL) | 0% | 65 | 138 | 5.9 µM (≈ 1.94 µg/mL) | 8 | 11.9 µM (≈ 3.91 µg/mL) | > 85% | 90.5% | 
7 | CCCCCC(O)(Cn1cncn1)c1ccc(F)cc1 (stereo unspecified) | 3.5 µM (≈ 0.971 µg/mL) | 1 |  | 1 | 4 | > 31.3 µg/mL | 8 | 4 | 14.1 µM (≈ 3.91 µg/mL) | 3.5 µM (≈ 0.971 µg/mL) |  | 34 | 8 | > 113 µM | 1 | 113 µM (≈ 31.3 µg/mL) |  |  | 
8 | CCCCC(O)(Cn1cncn1)c1ccc(F)cc1F (stereo unspecified) | 0.21 µM (≈ 0.0591 µg/mL) | 2 |  | 9 | 1 | > 31.3 µg/mL | 1 | 4 | 6.9 µM (≈ 1.94 µg/mL) | 55.5 µM (≈ 15.6 µg/mL) | 0% | 600 | 16 | 55.5 µM (≈ 15.6 µg/mL) | 2 | 55.5 µM (≈ 15.6 µg/mL) |  | 3.7% | 
9 | CCCC(O)(Cn1cncn1)c1ccc(Cl)cc1Cl (stereo unspecified) | 0.2 µM (≈ 0.06 µg/mL) | 2 | > 85% | 32 | 8 | > 31.3 µg/mL | 8 | 16 | 0.8 µM (≈ 0.24 µg/mL) | 13 µM (≈ 3.9 µg/mL) |  | 522 | 130 | 13 µM (≈ 3.9 µg/mL) | 8 | 13 µM (≈ 3.9 µg/mL) | > 85% |  | 
10 | CCCCCCC(O)(Cn1cncn1)c1ccccc1F (stereo unspecified) | 0.21 µM (≈ 0.0612 µg/mL) | 1 to 2 |  | 8 | 32 | > 31.3 µg/mL | 32 | 32 | 6.7 µM (≈ 1.95 µg/mL) | 0.82 µM (≈ 0.239 µg/mL) | 0% | 522 | 16 | > 107 µM | 8 | 13.4 µM (≈ 3.9 µg/mL) |  | 8.7% | 
11 | CCCCCCC(O)(Cn1cncn1)c1ccc(Cl)cc1 (stereo unspecified) | 6.3 µM (≈ 1.94 µg/mL) | 1 |  | 16 | 1 | 38 µg/mL (≈ 123 µM) | 1 | 5 | 6.3 µM (≈ 1.94 µg/mL) | 12.7 µM (≈ 3.91 µg/mL) | 0% | 16 | 19 | 102 µM (≈ 31.3 µg/mL) | 2 | 50.7 µM (≈ 15.6 µg/mL) |  | 9.5% | 
12 | CCCCCCC(O)(Cn1cncn1)c1ccc(F)cc1 (stereo unspecified) | 3.3 µM (≈ 0.962 µg/mL) | 1 |  | 4 | 4 | > 31.3 µg/mL | 4 | 4 | 53.5 µM (≈ 15.6 µg/mL) | 3.3 µM (≈ 0.962 µg/mL) | 0% | 32 | 2 | > 107 µM | 2 | 53.5 µM (≈ 15.6 µg/mL) |  | 0% | 
13 | CCCCCCC(O)(Cn1cncn1)c1ccccc1Cl (stereo unspecified) | 0.39 µM (≈ 0.12 µg/mL) | 8 to 16 |  | 4 | 32 | > 31.3 µg/mL | 16 | 32 | 25.3 µM (≈ 7.79 µg/mL) | 6.3 µM (≈ 1.94 µg/mL) | 0% | 261 | 4 | > 102 µM | 65 | 1.6 µM (≈ 0.493 µg/mL) |  | 0% | 
14 | CCCCCC(O)(Cn1cncn1)c1ccc(F)cc1F (stereo unspecified) | 0.81 µM (≈ 0.239 µg/mL) | 2 |  | 16 | 4 | > 31.3 µg/mL | 4 | 4 | 6.6 µM (≈ 1.95 µg/mL) | 13.2 µM (≈ 3.9 µg/mL) | 0% | 130 | 16 | 26.4 µM (≈ 7.8 µg/mL) | 1 | > 106 µM |  | 10.1% | inactive
